The species entered for experiment [1] is Homo sapiens. Put plainly: Selectivity ratio of IC50 for human plasma alpha-thrombin to IC50 for wild type recombinant human thrombin.
The species entered for experiment [2] is Homo sapiens. Put plainly: (§1) Binding affinity to human plasma alpha-thrombin exosite-1 using spectrozyme TH as substrate after overnight incubation at 25 degC by spectrophotometric analysis in presence of 5 nM hirugen peptide. The format is cell-free.
A short description of experiment [3]: as §1. The format is cell-free.
The nature of experiment [4]: Inhibition of recombinant human thrombin R175A mutant expressed in BHK cells using S2238 as substrate after overnight incubation at 25 degC. In a few lines:
(§2)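 BHK-expressed, HPC4 immunoaffinity-purified thrombins, activated from prothrombin form. Active-site concentration from amidolysis and antithrombin titration. Enzyme (1.5−7.5 nM final) incubated overnight at 25 °C with inhibitor in Tris pH 7.4 buffer in coated cuvettes. Residual activity from S2238 initial rate at A405, using at least 9−10 points. Logistic fit gives IC50. Ratio is mutant IC50 over wild-type IC50.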

The species entered for experiment [5] is Homo sapiens. Put plainly: Uncompetitive inhibition of human plasma alpha-thrombin using spectrozyme TH as substrate assessed as decrease in enzyme Vmax at 9.9 uM after 2 hrs at 37 degC by Michaelis-Menten equation analysis relative to control. The format is cell-free. The method in brief: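 5 nM plasma α-thrombin with fixed inhibitor, preincubated overnight at 25 °C or 2 h at 37 °C in 20 mM Tris-HCl pH 7.4, 100 mM NaCl, 2.5 mM CaCl2, 0.1% PEG8000. Initial Spectrozyme TH (2−80 μM) hydrolysis rate read at 405 nm with under 10% substrate consumption. Michaelis−Menten fit gives KM and VMAX; error ±1 SE.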

The nature of experiment [6]: Inhibition of recombinant human thrombin R126A mutant expressed in BHK cells using S2238 as substrate after overnight incubation at 25 degC. The method in brief: as §2
Experiment [7] relates to Plasma. Put plainly: Anticoagulant activity in human plasma assessed as increase in prothrombin time at 568 uM after 30 secs by fibrometric analysis relative to control. The format is functional. The method in brief: (§3)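 Citrated human plasma, one-stage recalcification, fibrometer read-out. APTT: 90 μL plasma + 10 μL inhibitor or vehicle + prewarmed 0.2% ellagic acid, 4 min, then 25 mM CaCl2 (37 °C). PT: inhibitor + plasma 30 s at 37 °C, then prewarmed thromboplastin. Duplicates. Quadratic trend line fit gives concentration doubling clotting time versus vehicle blank.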

A further experiment addresses Prothrombin (Homo sapiens, UniProt P00734). Put plainly: Inhibition of wild type recombinant human thrombin expressed in BHK cells using S2238 as substrate after overnight incubation at 25 degC. The method in brief: as §2
Experiment [8] is described as follows: Inhibition of recombinant human thrombin R101A mutant expressed in BHK cells using S2238 as substrate after overnight incubation at 25 degC. The method in brief:
as §2

The nature of experiment [9]: Inhibition of recombinant human thrombin K240A mutant expressed in BHK cells using S2238 as substrate after overnight incubation at 25 degC. The method in brief:
as §2

Experiment [10] relates to Plasma. The experiment can be described thus: Anticoagulant activity in human plasma assessed as increase in activated partial […] time at 139 uM after 4 mins by fibrometric analysis relative to control. In kind it is functional. In a few lines:
as §3

Experiment [11] is filed under the species Homo sapiens. The experiment can be described thus: (§4) Binding affinity to human plasma alpha-thrombin exosite-1 using spectrozyme TH as substrate after overnight incubation at 25 degC by spectrophotometric analysis in presence of 3 nM hirugen peptide. The format is cell-free.
Experiment [12] is described as follows: as §4. In kind it is cell-free.
The species named for experiment [13] is Homo sapiens. Put plainly: (§5) Binding affinity to human plasma alpha-thrombin exosite-2 using spectrozyme TH as substrate after overnight incubation at 25 degC by spectrophotometric analysis in presence of 4.2 uM unfractionated heparin. In kind it is cell-free.
Experiment [14] can be described thus: as §5. In kind it is cell-free.
Experiment [15] is filed under the species Homo sapiens. Put plainly: Selectivity ratio of IC50 for recombinant human thrombin K236A mutant to IC50 for wild type recombinant human thrombin. The method in brief:
as §2

A word on the pIC50: it is −log10 of the IC50, conventionally taken in molar units. Consider `CCOC(=O)c1c(C)oc2cc(OC)c(OCc3oc4cc(OC)c(OCc5oc6cc(OC)c(OS(=O)(=O)[O-])cc6c5C(=O)OCC)cc4c3C(=O)OCC)cc12.[Na+]`, for which the Ratio IC50 in the experiment listed under Homo sapiens [1] came out at 2.5; in the experiment listed under Homo sapiens [15], 1.5. For the same compound, the pIC50(app) in the experiment listed under Homo sapiens [2] came out at 6.1; in the experiment filed under Homo sapiens [11] it was 6.07; in the experiment listed under Homo sapiens [13], 6. The IC50 is 800 nM in experiment [3]; 430 nM in [4]; 290 nM in [6]; 260 nM on Prothrombin (read-out: IC50); 263 nM at Prothrombin (read-out: pIC50 (converted)); 390 nM in experiment [8]. Moreover, the IC50 in [9] was determined as 270 nM; in [12] it was 900 nM; in experiment [14], 1000 nM. In addition, the pIC50 in experiment [4] was 6.363; in [6] it was 6.55; in [8], 6.41; in experiment [9], 6.57. The fold change (FC) in the experiment listed under Homo sapiens [5] turned out to be 5.7; in the experiment on Plasma [7], 2; in the experiment on Plasma [10], 2.

The values are drawn from ChEMBL document CHEMBL2396594, “Designing allosteric regulators of thrombin. Exosite 2 features multiple subsites that can be targeted by sulfated small molecules for inducing inhibition” (J Med Chem, 2013).
